Consider four substances from PMC11253529 (iScience, 2024).

One assay deals with C. albicans FH2173.
Assay: not given
The note with it: MHII medium; previously determined values; ref Krämer et al.[35]; cited from earlier work.
FFGAIAKLAMK [Checacin 1^1−11]: the “MIC, C. albicans FH2173” value was above 50 µM.

For the substance FFGAIAKLAMKFLPAIYKQIQ [Checacin 1^1−21], the “MIC, C. albicans FH2173” value is above 50 µM.

“FFGAIAKLAMKFLPAIYKQIQKKRK-Amidation [Checacin 1]”: the “MIC, C. albicans FH2173” value is 6.25 µM.

Consider “FLPAIYKQIQKKRK-Amidation [Checacin 1^12−25]”, for which the “MIC, C. albicans FH2173” value was above 50 µM.

Another assay deals with A. flavus ATCC9170.
Assay: not given
The note with it: MHII medium; previously determined values; ref Krämer et al.[35]; cited from earlier work.
For the substance FFGAIAKLAMK [Checacin 1^1−11], the “MIC, A. flavus ATCC9170” value was above 50 µM.

With FFGAIAKLAMKFLPAIYKQIQ [Checacin 1^1−21], the “MIC, A. flavus ATCC9170” value is above 50 µM.

For the substance “FFGAIAKLAMKFLPAIYKQIQKKRK-Amidation [Checacin 1]”, the “MIC, A. flavus ATCC9170” value is 50 µM.

On to “FLPAIYKQIQKKRK-Amidation [Checacin 1^12−25]”, for which the “MIC, A. flavus ATCC9170” value was above 50 µM.

In another assay the test system is E. coli ATCC35218.
Assay: not given
Particulars: MHC medium; previously determined values; ref Krämer et al.[35]; cited from earlier work.
In the case of FFGAIAKLAMK [Checacin 1^1−11], the “MIC, E. coli ATCC35218, MHC medium (in brackets)” value (“MIC … (in brackets)” for short) was >50 (>50) μM.

FFGAIAKLAMKFLPAIYKQIQ [Checacin 1^1−21]: the “MIC … (in brackets)” value was >50 (>50) μM.

On to “FFGAIAKLAMKFLPAIYKQIQKKRK-Amidation [Checacin 1]”, for which the “MIC … (in brackets)” value was 1.6 µM.

Consider “FLPAIYKQIQKKRK-Amidation [Checacin 1^12−25]”, for which the “MIC … (in brackets)” value is >50 (>50) μM.

Staying with this assay, now noted: MHII medium; previously determined values; ref Krämer et al.[35]; cited from earlier work.
Take FFGAIAKLAMK [Checacin 1^1−11]: the “MIC, E. coli ATCC35218, MHII medium” value was >50 (>50) μM.

For the substance FFGAIAKLAMKFLPAIYKQIQ [Checacin 1^1−21], the “MIC, E. coli ATCC35218, MHII medium” value is >50 (>50) μM.

For “FLPAIYKQIQKKRK-Amidation [Checacin 1^12−25]”, the “MIC, E. coli ATCC35218, MHII medium” value is recorded as >50 (>50) μM.

For the next assay, the system named is P. aeruginosa ATCC27853.
Assay: not given
The note with it: MHII medium; previously determined values; ref Krämer et al.[35]; cited from earlier work.
In the case of FFGAIAKLAMK [Checacin 1^1−11], the “MIC, P. aeruginosa ATCC27853” value was above 50 µM.

For FFGAIAKLAMKFLPAIYKQIQ [Checacin 1^1−21], the “MIC, P. aeruginosa ATCC27853” value was above 50 µM.

Consider “FFGAIAKLAMKFLPAIYKQIQKKRK-Amidation [Checacin 1]”, for which the “MIC, P. aeruginosa ATCC27853” value is 12.5 µM.

For the substance “FLPAIYKQIQKKRK-Amidation [Checacin 1^12−25]”, the “MIC, P. aeruginosa ATCC27853” value is above 50 µM.

Staying with this assay, now noted: MHII medium; previously determined values; ref Krämer et al.[35]; listed as checacin 1; cited from earlier work.
On to “FFGAIAKLAMKFLPAIYKQIQKKRK-Amidation [Checacin 1]”, for which the “MIC, P. aeruginosa ATCC27853” value was “inhibited to various degrees”.

The subject of the next assay is intracellular Ca^2+. The assay is described as follows: Intracellular Ca2+ induction assay. Particulars: 2.5 μg/mL; Fluo-8 pre-treated HEK293T cells; fluorescence imaging; n = 3. It is filed as cell-based, human. The gist of the method:
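HEK293T cells (2 × 10^4/well, poly-D-lysine plates) were cultured 24 h at 37°C, then loaded with 4 μM Fluo-8-AM in HBSS for 1 h at 37°C and switched to HBSS. After peptide addition, confocal high-content images were taken every second for 20 s. Cells above a fluorescence threshold set from pre-treatment cells were counted against untreated cells. The positive control was 5 μM ionomycin.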
As to FFGAIAKLAMK [Checacin 1^1−11], the “Induction of intracellular Ca^2+ levels” value is recorded as “the only exceptions”.

In the case of “FLPAIYKQIQKKRK-Amidation [Checacin 1^12−25]”, the “Induction of intracellular Ca^2+ levels” value is recorded as “the only exceptions”.

In another assay the test system is M. smegmatis ATCC607.
Assay: not given
The note with it: MHII medium; previously determined values; ref Krämer et al.[35]; cited from earlier work.
Take FFGAIAKLAMK [Checacin 1^1−11]: the “MIC, M. smegmatis ATCC607” value was above 50 µM.

FFGAIAKLAMKFLPAIYKQIQ [Checacin 1^1−21]: the “MIC, M. smegmatis ATCC607” value is above 50 µM.

As to “FFGAIAKLAMKFLPAIYKQIQKKRK-Amidation [Checacin 1]”, the “MIC, M. smegmatis ATCC607” value was 25 µM.

Turning to “FLPAIYKQIQKKRK-Amidation [Checacin 1^12−25]”, the “MIC, M. smegmatis ATCC607” value is above 50 µM.

A further assay relates to S. aureus (MRSA) ATCC33592.
Assay: not given
Particulars: MHII medium; previously determined values; ref Krämer et al.[35]; cited from earlier work.
Take FFGAIAKLAMK [Checacin 1^1−11]: the “MIC, S. aureus (MRSA) ATCC33592” value is above 50 µM.

As for FFGAIAKLAMKFLPAIYKQIQ [Checacin 1^1−21], the “MIC, S. aureus (MRSA) ATCC33592” value was 12.5 µM.

As for “FFGAIAKLAMKFLPAIYKQIQKKRK-Amidation [Checacin 1]”, the “MIC, S. aureus (MRSA) ATCC33592” value is 1.56 µM.

Take “FLPAIYKQIQKKRK-Amidation [Checacin 1^12−25]”: the “MIC, S. aureus (MRSA) ATCC33592” value was above 50 µM.

The test system of the next assay is pea aphids.
Assay: not given
The note with it: feeding assay; cited from earlier work.
As for “FFGAIAKLAMKFLPAIYKQIQKKRK-Amidation [Checacin 1]”, the “Insecticidal activity in aphid feeding assays” value was “insecticidal activity in aphid feeding assays, but only after 72 h”.
